Data reported in ChEMBL document CHEMBL3774312, “5-Substituted 3-isopropyl-7-[4-(2-pyridyl)benzyl]amino-1(2)H-pyrazolo[4,3-d]pyrimidines with anti-proliferative activity as potent and selective inhibitors of cyclin-dependent kinases” (Eur J Med Chem, 2016).
Active and inactive are the calls of the source. No cut-off for these calls is given here.

What was measured:
[1] = system: MCF7; assay: Cell cycle arrest in BrdU pulse-labelled human MCF7 cells assessed as accumulation at late G2/M phase at 8 to 250 nM after 24 hrs by propidium iodide staining based flow cytometry; format: functional
[2] = system: HCT-116; assay: Induction of apoptosis in human HCT116 cells assessed as decrease in MCL-1 expression incubated for 24 hrs by immunoblotting analysis; format: functional, cell-based
Outline: (§1)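 HCT-116 cells were treated with different doses for 24 h and harvested into Laemmli buffer. Proteins were separated by SDS-PAGE and blotted to nitrocellulose. Membranes were probed overnight with primary antibodies (anti-PARP F-2, anti-Mcl-1 S-19, anti-p53 DO-1), then with peroxidase secondaries. Bands were detected by ECL with a CCD camera, with tubulin as loading control.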

[3] = system: G-361; assay: Induction of apoptosis in human G361 cells assessed as caspase7 activation using Ac-DEVD-AMC as substrate at IC50 preincubated for 24 hrs followed by substrate addition measured after 3 hrs by fluorescence assay; format: functional, cell-based
[4] = target: Serine/threonine-protein kinase N2 (Homo sapiens) (UniProt Q16513); assay: Inhibition of recombinant PRK2 (unknown origin) assessed as residual activity at 1 uM relative to control
[5] = target: Cyclin-dependent kinase 2/cyclin E1 (Homo sapiens, UniProt P24941); assay: Inhibition of CDK2/Cyclin E (unknown origin) expressed in sf9 cells using histone H1 as substrate in presence of [gamma33P]-ATP; format: cell-based
[6] = target: Receptor tyrosine-protein kinase erbB-4 (Homo sapiens) (UniProt Q15303); assay: Inhibition of recombinant HER4 (unknown origin) assessed as residual activity at 1 uM relative to control
Receptor tyrosine-protein kinase erbB-4 (Homo sapiens), sequence (Q15303 whole entry): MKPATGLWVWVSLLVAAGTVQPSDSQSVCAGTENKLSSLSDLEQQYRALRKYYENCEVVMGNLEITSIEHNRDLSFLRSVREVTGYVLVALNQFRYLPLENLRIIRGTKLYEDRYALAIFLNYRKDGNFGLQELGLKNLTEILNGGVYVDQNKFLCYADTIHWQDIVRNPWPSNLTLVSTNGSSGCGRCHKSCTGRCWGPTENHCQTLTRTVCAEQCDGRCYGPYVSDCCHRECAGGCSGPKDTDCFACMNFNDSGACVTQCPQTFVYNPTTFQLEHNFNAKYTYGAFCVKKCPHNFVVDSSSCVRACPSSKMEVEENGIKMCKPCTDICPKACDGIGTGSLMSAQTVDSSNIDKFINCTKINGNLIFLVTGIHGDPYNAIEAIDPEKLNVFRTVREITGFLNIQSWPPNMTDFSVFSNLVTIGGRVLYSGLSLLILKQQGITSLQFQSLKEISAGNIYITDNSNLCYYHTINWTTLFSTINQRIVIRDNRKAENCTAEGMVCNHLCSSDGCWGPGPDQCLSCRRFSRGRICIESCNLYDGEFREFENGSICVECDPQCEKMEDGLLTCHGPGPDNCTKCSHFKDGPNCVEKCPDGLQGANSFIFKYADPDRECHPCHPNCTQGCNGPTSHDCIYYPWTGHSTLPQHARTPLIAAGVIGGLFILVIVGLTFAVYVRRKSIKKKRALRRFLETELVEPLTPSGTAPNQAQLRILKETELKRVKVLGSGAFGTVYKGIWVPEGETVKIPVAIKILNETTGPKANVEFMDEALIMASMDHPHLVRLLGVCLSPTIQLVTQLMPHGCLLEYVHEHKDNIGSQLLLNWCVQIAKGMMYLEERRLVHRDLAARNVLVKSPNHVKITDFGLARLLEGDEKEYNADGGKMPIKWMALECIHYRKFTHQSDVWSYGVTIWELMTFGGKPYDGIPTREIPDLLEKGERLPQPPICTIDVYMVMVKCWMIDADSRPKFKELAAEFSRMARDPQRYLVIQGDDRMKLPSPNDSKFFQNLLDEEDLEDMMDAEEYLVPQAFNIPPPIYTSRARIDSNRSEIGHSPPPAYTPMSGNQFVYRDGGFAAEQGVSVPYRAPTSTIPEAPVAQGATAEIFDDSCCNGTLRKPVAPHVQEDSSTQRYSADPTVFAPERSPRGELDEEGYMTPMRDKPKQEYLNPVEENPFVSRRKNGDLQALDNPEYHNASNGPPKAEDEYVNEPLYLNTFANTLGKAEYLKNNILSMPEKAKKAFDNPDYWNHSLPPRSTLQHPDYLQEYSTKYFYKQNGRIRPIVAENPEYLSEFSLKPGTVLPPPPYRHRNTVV

[7] = target: Calcium/calmodulin-dependent protein kinase kinase 2 (Homo sapiens) (UniProt Q96RR4); assay: Inhibition of recombinant CAMKKB (unknown origin) assessed as residual activity at 1 uM relative to control
Calcium/calmodulin-dependent protein kinase kinase 2 (Homo sapiens), sequence (Q96RR4 2-588 limits assumed): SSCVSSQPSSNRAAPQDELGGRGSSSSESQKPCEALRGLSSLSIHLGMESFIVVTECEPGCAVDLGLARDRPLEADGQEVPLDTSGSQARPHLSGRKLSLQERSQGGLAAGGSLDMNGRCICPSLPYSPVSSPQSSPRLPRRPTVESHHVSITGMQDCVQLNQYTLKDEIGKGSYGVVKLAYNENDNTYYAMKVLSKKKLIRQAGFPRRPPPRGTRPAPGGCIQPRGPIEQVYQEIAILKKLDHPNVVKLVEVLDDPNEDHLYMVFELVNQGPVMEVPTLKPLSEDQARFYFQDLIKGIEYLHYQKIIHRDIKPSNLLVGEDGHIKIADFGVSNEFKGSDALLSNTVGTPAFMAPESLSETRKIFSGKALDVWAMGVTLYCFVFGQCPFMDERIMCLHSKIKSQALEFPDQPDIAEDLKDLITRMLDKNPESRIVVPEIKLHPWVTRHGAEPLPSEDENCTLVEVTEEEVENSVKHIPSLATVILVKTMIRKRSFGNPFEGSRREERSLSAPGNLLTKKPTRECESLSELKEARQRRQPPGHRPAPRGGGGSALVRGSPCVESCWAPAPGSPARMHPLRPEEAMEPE

[8] = target: Ribosomal protein S6 kinase alpha-5 (Homo sapiens) (UniProt O75582); assay: Inhibition of recombinant MSK1 (unknown origin) assessed as residual activity at 1 uM relative to control
[9] = target: Receptor-interacting serine/threonine-protein kinase 2 (Homo sapiens) (UniProt O43353); assay: Inhibition of recombinant RIPK2 (unknown origin) assessed as residual activity at 1 uM relative to control
[10] = target: 3-phosphoinositide-dependent protein kinase 1 (Homo sapiens) (UniProt O15530); assay: Inhibition of recombinant PDK1 (unknown origin) assessed as residual activity at 1 uM relative to control
[11] = system: MCF7; assay: Cell cycle arrest in BrdU pulse-labelled human MCF7 cells assessed as decrease in cells at S phase at 8 to 250 nM after 24 hrs by propidium iodide staining based flow cytometry; format: functional
[12] = target: Cyclin-dependent kinase 4 (Homo sapiens, UniProt P11802); assay: Inhibition of CDK4 (unknown origin)
[13] = Cell cycle arrest in BrdU pulse-labelled human HCT116 cells assessed as accumulation at late S phase at 125 to 500 nM after 24 hrs by propidium iodide staining based flow cytometry; format: functional; conditions: HCT-116
[14] = target: Mitogen-activated protein kinase kinase kinase 7 (Homo sapiens) (UniProt O43318); assay: Inhibition of recombinant TAK1 (unknown origin) assessed as residual activity at 1 uM relative to control
Mitogen-activated protein kinase kinase kinase 7 (Homo sapiens), sequence (O43318 whole entry): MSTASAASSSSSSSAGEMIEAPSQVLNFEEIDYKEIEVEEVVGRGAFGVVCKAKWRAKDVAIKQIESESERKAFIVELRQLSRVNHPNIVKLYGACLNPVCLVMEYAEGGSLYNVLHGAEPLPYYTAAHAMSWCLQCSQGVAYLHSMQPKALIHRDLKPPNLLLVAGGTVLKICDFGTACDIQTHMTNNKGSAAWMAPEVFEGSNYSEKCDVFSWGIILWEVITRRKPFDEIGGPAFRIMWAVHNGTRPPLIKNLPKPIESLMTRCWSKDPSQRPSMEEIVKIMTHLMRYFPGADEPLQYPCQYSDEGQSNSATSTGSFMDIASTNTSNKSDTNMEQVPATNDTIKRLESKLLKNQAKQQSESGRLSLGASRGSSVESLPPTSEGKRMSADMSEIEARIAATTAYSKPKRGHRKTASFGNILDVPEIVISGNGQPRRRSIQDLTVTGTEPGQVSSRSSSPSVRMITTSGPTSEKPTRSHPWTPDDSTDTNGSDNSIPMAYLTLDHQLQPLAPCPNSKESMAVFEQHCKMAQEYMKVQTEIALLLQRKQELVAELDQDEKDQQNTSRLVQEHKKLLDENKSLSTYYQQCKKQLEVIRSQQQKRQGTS

[15] = target: Cyclin-dependent kinase 1 (Homo sapiens, UniProt P06493); assay: Inhibition of CDK1 (unknown origin)
[16] = system: HCT-116; assay: Induction of apoptosis in human HCT116 cells assessed as increase in p53 expression at 250 to 500 nM incubated for 24 hrs by immunoblotting analysis; format: functional, cell-based; outline: as §1
[17] = target: High affinity nerve growth factor receptor (Homo sapiens) (UniProt P04629); assay: Inhibition of recombinant TrkA (unknown origin) assessed as residual activity at 1 uM relative to control
[18] = target: RAC-alpha serine/threonine-protein kinase (Homo sapiens) (UniProt P31749); assay: Inhibition of recombinant PKBalpha (unknown origin) assessed as residual activity at 1 uM relative to control
RAC-alpha serine/threonine-protein kinase (Homo sapiens), sequence (P31749 whole entry): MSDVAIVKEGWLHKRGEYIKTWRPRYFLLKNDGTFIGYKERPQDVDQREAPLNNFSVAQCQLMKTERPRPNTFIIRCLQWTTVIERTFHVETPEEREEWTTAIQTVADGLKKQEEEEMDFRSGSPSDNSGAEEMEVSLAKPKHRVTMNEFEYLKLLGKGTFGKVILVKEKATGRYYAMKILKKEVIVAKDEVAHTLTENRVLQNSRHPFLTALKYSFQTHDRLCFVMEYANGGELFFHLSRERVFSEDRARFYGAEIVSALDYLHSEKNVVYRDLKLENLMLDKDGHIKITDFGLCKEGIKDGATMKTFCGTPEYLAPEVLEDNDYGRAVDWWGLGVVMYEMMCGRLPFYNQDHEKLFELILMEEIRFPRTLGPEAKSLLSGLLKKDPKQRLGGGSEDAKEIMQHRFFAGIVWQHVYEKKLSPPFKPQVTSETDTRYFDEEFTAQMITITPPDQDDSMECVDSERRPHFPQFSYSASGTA

[19] = Cell cycle arrest in BrdU pulse-labelled human HCT116 cells assessed as accumulation at subG1 phase at 125 to 500 nM after 24 hrs by propidium iodide staining based flow cytometry; format: functional; conditions: HCT-116
[20] = target: Casein kinase II (Homo sapiens) (UniProt P67870+P68400+P19784); assay: Inhibition of recombinant CK2 (unknown origin) assessed as residual activity at 1 uM relative to control; format: protein-complex assay
[21] = target: Aurora kinase B (Homo sapiens) (UniProt Q96GD4); assay: Inhibition of recombinant Aurora B (unknown origin) assessed as residual activity at 1 uM relative to control
[22] = target: Serine/threonine-protein kinase STK11 (Homo sapiens) (UniProt Q15831); assay: Inhibition of recombinant LKB1 (unknown origin) assessed as residual activity at 1 uM relative to control
Serine/threonine-protein kinase STK11 (Homo sapiens), sequence (Q15831 whole entry): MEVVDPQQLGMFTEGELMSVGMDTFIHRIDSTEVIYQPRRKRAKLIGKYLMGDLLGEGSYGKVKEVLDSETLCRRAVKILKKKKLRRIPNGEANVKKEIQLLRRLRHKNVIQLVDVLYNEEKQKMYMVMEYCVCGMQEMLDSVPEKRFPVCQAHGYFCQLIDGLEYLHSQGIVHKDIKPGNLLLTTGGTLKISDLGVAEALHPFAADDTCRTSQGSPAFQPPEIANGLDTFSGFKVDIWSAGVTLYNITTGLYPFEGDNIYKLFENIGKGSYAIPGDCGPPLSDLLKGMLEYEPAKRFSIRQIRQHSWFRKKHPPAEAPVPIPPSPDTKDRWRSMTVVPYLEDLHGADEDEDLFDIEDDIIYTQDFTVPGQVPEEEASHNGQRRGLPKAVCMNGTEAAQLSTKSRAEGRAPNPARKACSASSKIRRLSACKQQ

[23] = target: Eukaryotic elongation factor 2 kinase (Homo sapiens) (UniProt O00418); assay: Inhibition of recombinant EF2K (unknown origin) assessed as residual activity at 1 uM relative to control
[24] = target: Ribosomal protein S6 kinase alpha-1 (Homo sapiens) (UniProt Q15418); assay: Inhibition of recombinant RSK1 (unknown origin) assessed as residual activity at 1 uM relative to control
Ribosomal protein S6 kinase alpha-1 (Homo sapiens), sequence (Q15418 whole entry): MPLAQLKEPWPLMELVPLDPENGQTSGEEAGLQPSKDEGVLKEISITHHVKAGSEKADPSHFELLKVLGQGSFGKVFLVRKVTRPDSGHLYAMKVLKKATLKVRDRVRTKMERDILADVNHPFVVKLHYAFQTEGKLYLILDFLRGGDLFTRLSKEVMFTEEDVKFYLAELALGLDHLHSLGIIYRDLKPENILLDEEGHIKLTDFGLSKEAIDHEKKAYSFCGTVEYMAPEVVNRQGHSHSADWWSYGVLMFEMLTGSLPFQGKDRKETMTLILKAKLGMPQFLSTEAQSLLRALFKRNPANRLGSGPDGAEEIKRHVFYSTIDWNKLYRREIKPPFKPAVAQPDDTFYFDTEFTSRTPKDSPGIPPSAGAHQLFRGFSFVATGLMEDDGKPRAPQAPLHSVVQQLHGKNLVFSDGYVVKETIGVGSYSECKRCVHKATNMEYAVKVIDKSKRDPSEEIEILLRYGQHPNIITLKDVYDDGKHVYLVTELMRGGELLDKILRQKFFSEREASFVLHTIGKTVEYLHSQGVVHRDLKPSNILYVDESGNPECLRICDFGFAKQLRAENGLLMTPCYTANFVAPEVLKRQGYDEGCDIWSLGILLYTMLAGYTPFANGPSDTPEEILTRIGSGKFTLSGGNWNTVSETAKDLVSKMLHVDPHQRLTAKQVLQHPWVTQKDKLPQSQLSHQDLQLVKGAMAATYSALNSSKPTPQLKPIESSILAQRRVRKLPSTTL

[25] = system: G-361; assay: Induction of apoptosis in human G361 cells assessed as caspase3 activation using Ac-DEVD-AMC as substrate at 5 times IC50 preincubated for 24 hrs followed by substrate addition measured after 3 hrs by fluorescence assay; format: functional, cell-based
[26] = target: Mitogen-activated protein kinase kinase kinase 11 (Homo sapiens) (UniProt Q16584); assay: Inhibition of recombinant MLK3 (unknown origin) assessed as residual activity at 1 uM relative to control
Mitogen-activated protein kinase kinase kinase 11 (Homo sapiens), sequence (Q16584 whole entry, looked up): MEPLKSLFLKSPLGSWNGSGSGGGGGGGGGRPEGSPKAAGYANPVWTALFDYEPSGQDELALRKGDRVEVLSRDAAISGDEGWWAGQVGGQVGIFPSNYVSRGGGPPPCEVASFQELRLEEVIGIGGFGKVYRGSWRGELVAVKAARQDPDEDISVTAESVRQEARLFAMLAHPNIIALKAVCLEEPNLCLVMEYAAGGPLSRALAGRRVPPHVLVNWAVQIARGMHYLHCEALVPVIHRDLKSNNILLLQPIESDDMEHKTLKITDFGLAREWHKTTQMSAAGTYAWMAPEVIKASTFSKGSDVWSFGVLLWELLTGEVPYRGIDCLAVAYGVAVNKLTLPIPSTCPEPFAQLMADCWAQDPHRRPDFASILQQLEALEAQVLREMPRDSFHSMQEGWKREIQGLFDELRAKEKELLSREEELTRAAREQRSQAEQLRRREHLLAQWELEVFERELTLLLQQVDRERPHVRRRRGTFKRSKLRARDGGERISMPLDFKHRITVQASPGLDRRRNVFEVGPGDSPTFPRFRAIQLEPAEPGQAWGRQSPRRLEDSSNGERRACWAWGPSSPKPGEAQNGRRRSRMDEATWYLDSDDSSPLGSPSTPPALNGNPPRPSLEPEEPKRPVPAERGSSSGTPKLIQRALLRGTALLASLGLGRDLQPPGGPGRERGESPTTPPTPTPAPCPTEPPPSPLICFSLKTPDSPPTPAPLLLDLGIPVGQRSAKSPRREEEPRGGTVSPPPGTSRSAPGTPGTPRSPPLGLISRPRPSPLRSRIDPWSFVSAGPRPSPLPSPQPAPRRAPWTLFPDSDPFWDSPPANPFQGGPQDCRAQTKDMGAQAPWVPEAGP

[27] = target: Serine/threonine-protein kinase PAK 4 (Homo sapiens) (UniProt O96013); assay: Inhibition of recombinant PAK4 (unknown origin) assessed as residual activity at 1 uM relative to control
[28] = system: MCF7; assay: Cell cycle arrest in BrdU pulse-labelled human MCF7 cells assessed as accumulation at late S phase at 8 to 250 nM after 24 hrs by propidium iodide staining based flow cytometry; format: functional
[29] = species: Homo sapiens; assay: Inhibition of recombinant PKA (unknown origin) assessed as residual activity at 1 uM relative to control
[30] = target: Tyrosine-protein kinase BTK (Homo sapiens) (UniProt Q06187); assay: Inhibition of recombinant BTK (unknown origin) assessed as residual activity at 1 uM relative to control
[31] = target: Calcium/calmodulin-dependent protein kinase type 1 (Homo sapiens) (UniProt Q14012); assay: Inhibition of recombinant CAMK1 (unknown origin) assessed as residual activity at 1 uM relative to control
[32] = target: Casein kinase I isoform delta (Homo sapiens) (UniProt P48730); assay: Inhibition of recombinant CK1delta (unknown origin) assessed as residual activity at 1 uM relative to control
[33] = target: Homeodomain-interacting protein kinase 2 (Homo sapiens) (UniProt Q9H2X6); assay: Inhibition of recombinant HIPK2 (unknown origin) assessed as residual activity at 1 uM relative to control
[34] = target: Ephrin type-A receptor 2 (Homo sapiens) (UniProt P29317); assay: Inhibition of recombinant EPHA2 (unknown origin) assessed as residual activity at 1 uM relative to control

SMILES: CC(O)CNc1nc(NCc2ccc(-c3ccccn3)cc2)c2[nH]nc(C(C)C)c2n1 (centres undefined)
- Activity [1]: Active
- Activity [2]: Dose-dependent effect
- Activity [3]: Active
- Activity [4]: > 100%
- IC50 [5]: 21 nM
- Activity [6]: > 100%
- Activity [7]: 49%
- Activity [8]: 97%
- Activity [9]: > 100%
- Activity [10]: > 100%
- Activity [11]: Active
- IC50 [12]: > 2000 nM
- Activity [13]: Active
- Activity [14]: > 100%
- IC50 [15]: 777 nM
- Activity [16]: Active
- Activity [17]: > 100%
- Activity [18]: > 100%
- Activity [19]: Active
- Activity [20]: 89%
- Activity [21]: 89%
- Activity [22]: 82%
- Activity [23]: 92%
- Activity [24]: 77%
- Activity [25]: Active
- Activity [26]: 98%
- Activity [27]: 69%
- Activity [28]: Active
- Activity [29]: 96%
- Activity [30]: > 100%
- Activity [31]: 77%
- Activity [32]: 67%
- Activity [33]: > 100%
- Activity [34]: 92%
